Source: ChEMBL document CHEMBL1135694, “Optimization of alkylidene hydrazide based human glucagon receptor antagonists. Discovery of the highly potent and orally available 3-cyano-4-hydroxybenzoic acid [1-(2,3,5,6-tetramethylbenzyl)-1H-indol-4-ylmethylene]hydrazide” (J Med Chem, 2002)

Tests used:
[1] = Turnover in rat liver microsomes; type: ADME, Microsome
Procedure, shortened: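 Rat liver microsomes (0.331 mg/mL protein) with 10 µM compound, 1 mM UDP-GA and 1 mM NADPH in KH2PO4 buffer, pH 7.4, at 37 °C. Sampled at 0-30 min (n = 3), stopped with MeCN. Rate was taken from parent disappearance by LC-MS.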

[2] = tmax after peroral administration (2 mg/kg) in dog was determined; range 30-45; type: ADME, organism-based, Canis lupus familiaris; conditions: in vivo, po
Procedure, shortened: (§1)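 Four purpose-bred male beagle dogs, 11-19 kg, 15-18 months old. Dosed 0.5 mg/kg intravenously, or 2.0 mg/kg perorally by gavage using the same dosing solution as the iv dose. Blood was sampled at set times from predose to 4 h postdose and assayed by LC-MS-MS. PK parameters were derived by noncompartmental analysis; half-lives are given as harmonic means.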

[3] = target: Glucagon receptor (Rattus norvegicus) (UniProt P30082); experiment: (§2) In vitro binding affinity towards rat glucagon receptor
Glucagon receptor (Rattus norvegicus), sequence (P30082 whole entry): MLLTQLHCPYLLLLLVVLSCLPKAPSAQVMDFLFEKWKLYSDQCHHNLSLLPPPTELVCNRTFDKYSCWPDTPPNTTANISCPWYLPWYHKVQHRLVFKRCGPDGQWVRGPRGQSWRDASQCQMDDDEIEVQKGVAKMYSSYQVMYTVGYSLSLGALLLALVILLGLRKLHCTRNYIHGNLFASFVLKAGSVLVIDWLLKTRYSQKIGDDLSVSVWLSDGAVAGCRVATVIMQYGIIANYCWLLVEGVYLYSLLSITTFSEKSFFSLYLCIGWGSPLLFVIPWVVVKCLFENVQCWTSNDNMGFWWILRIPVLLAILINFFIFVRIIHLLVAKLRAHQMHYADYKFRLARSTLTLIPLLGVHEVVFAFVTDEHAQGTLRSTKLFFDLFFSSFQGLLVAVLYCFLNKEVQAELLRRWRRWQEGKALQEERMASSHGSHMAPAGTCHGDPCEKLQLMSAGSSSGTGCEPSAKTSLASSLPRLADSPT

Rattus norvegicus = species on record: Rattus norvegicus; experiment: Inhibitory activity against glucogon-stimulated glucose production from isolated primary rat hepatocytes; type: functional; conditions: hepatocyte
Procedure, shortened: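 Hepatocytes came from fed male Sprague-Dawley rats by two-step perfusion and were glycogen-loaded with 15 mM glucose and 10 nM insulin for 24 h. Cells were then given compound (0-1000 nM) plus 0.5 nM glucagon for 70 min in HEPES/bicarbonate buffer with 0.1% HSA, pH 7.4, 37 °C. Released glucose and glycogen were measured. Ki came from Schild analysis; mean ± SEM of four hepatocyte preparations.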

[4] = tmax in dog was determined; range 30-45; conditions: in vivo
Glucagon receptor [5] = target: Glucagon receptor (Homo sapiens, UniProt P47871); experiment: In vitro binding affinity for recombinant human glucagon receptor (hGGR) in BHK cells; type: cell-based
Glucagon receptor (Homo sapiens, UniProt P47871), sequence (P47871 whole entry): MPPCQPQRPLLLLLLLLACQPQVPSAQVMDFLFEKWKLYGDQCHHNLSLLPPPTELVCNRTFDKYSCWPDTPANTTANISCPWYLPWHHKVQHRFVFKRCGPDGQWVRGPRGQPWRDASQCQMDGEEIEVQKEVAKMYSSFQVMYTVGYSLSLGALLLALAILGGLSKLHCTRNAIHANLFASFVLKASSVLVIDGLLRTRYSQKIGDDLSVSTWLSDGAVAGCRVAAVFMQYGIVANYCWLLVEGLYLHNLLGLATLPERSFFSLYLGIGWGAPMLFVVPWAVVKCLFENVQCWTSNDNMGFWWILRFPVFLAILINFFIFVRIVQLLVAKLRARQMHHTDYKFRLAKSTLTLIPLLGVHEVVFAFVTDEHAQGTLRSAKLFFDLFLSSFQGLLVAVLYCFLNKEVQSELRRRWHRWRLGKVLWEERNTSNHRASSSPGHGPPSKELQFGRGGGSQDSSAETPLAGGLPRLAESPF
Procedure, shortened: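 Membranes (4 µg) from BHK cells expressing the cloned human glucagon receptor. Compounds were diluted in DMSO, and a glucagon standard curve was run. IC50 given as mean ± SD, n = 3.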

[6] = Half life period after intravenous administration (0.5 mg/kg) in dog was determined; type: ADME, organism-based, Canis lupus familiaris; conditions: in vivo; procedure, shortened: as §1
Glucagon receptor [7] = target: Glucagon receptor (Rattus norvegicus, UniProt P30082); experiment: as §2
Glucagon receptor (Rattus norvegicus, UniProt P30082), sequence (P30082 whole entry): as the sequence (P30082 whole entry) above

[8] = Oral bioavailability in dog; type: ADME, organism-based, Canis lupus familiaris; conditions: in vivo; procedure, shortened: as §1

Metabolism [1]: 34 pmol/min/mg | Tmax [2]: 30 min | Kb [3]: 0.38 nM | Ki (Rattus norvegicus): 14 nM | Tmax [4]: 30 min | IC50 (Glucagon receptor [5]): 2.3 nM | half-life [6]: 66.6 min | IC50 (Glucagon receptor [7]): 0.43 nM | bioavailability [8]: 15%
SMILES: Cc1cc(C)c(C)c(Cn2ccc3c(/C=N/NC(=O)c4ccc(O)c(C#N)c4)cccc32)c1C
